“And” between values parts separate entries of the source, which are not always exact repeats. Equal entries are not always repeated.
Test system: U2OS
Test: Multiplex assay against U2OS
Type: toxicity, cell-based
Conditions: human, number of replicates 2
Summary of the method: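 Cells stained live at seeding with Hoechst33342, BioTracker Green Microtubule Cytoskeleton Dye, MitoTracker Red and Annexin V Alexa Fluor 680 were imaged on a CQ1 microscope at 37°C and 5% CO2 after compound addition. Their classification by CellPathfinder machine-learning gating ran from Hoechst high-intensity objects versus normal cells, to healthy, pyknosed or fragmented nuclei among normal cells, to mitotic or apoptotic among pyknosed cells. Tubulin, mitochondrial-mass and membrane-permeability phenotypes are per cents of healthy-nucleus cells.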

[1] = 12 h, 1 µM, compound concentration 1 uM
[2] = 12 h, 10 µM, compound concentration 10 uM
[3] = 24 h, 1 µM, compound concentration 1 uM
[4] = 24 h, 10 µM, compound concentration 10 uM
[5] = 48 h, 1 µM, compound concentration 1 uM
[6] = 48 h, 10 µM, compound concentration 10 uM

## Cn1ncc(NC(=O)c2nc(-c3c(F)cccc3F)sc2N)c1N1CC[C@@H](N)[C@H](F)CC1
[1]
  Population Apoptotic (%): 55% and 77%
  Population Healthy Nuclei (%): 46% and 79%
  Population Hoechst High Intensity Objects (%): 0%
  Population Mitochondria Different-Phenotype (%): 0%
  Population Normal (%): 100%
  Population Pyknosed Nuclei (%): 19%
  Population Tubulin-Different-Phenotype (%): 50% and 77%
[2]
  Population Apoptotic (%): 73% and 69%
  Population Healthy Nuclei (%): 22% and 53%
  Population Hoechst High Intensity Objects (%): 0%
  Population Mitochondria Different-Phenotype (%): 0% and 18%
  Population Normal (%): 98% and 99%
  Population Pyknosed Nuclei (%): 44% and 24%
  Population Tubulin-Different-Phenotype (%): 38% and 39%
[3]
  Population Apoptotic (%): 50% and 89%
  Population Healthy Nuclei (%): 48% and 85%
  Population Hoechst High Intensity Objects (%): 0%
  Population Mitochondria Different-Phenotype (%): 8%
  Population Normal (%): 100% and 99%
  Population Pyknosed Nuclei (%): 16% and 7%
  Population Tubulin-Different-Phenotype (%): 62% and 80%
[4]
  Population Apoptotic (%): 90% and 86%
  Population Mitochondria Different-Phenotype (%): 33%
  Population Normal (%): 98% and 100%
  Population Pyknosed Nuclei (%): 49% and 31%
  Population Tubulin-Different-Phenotype (%): 33% and 56%
  Total Cell Count: 64 and 190
[5]
  Population Apoptotic (%): 84% and 66%
  Population Healthy Nuclei (%): 90% and 65%
  Population Hoechst High Intensity Objects (%): 0%
  Population Mitochondria Different-Phenotype (%): 7%
  Population Normal (%): 100%
  Population Pyknosed Nuclei (%): 5%
  Population Tubulin-Different-Phenotype (%): 84% and 49%
[6]
  Population Apoptotic (%): 96% and 93%
  Population Healthy Nuclei (%): 21% and 44%
  Population Hoechst High Intensity Objects (%): 0%
  Population Mitochondria Different-Phenotype (%): 25% and 19%
  Population Normal (%): 100%
  Population Pyknosed Nuclei (%): 53% and 36%
  Population Tubulin-Different-Phenotype (%): 41% and 57%

## C[C@@H]1CC[C@@]2(OC1)O[C@H]1[C@@H](O)[C@H]3[C@@H]4CC[C@H]5C[C@@H](O[C@@H]6O[C@H](CO)[C@H](O[C@@H]7O[C@H](CO)C(O)[C@H](O[C@@H]8OC[C@@H](O)[C@H](O)[C@H]8O)[C@H]7O[C@@H]7O[C@H](CO)[C@H](O)[C@H](O[C@@H]8O[C@H](CO)[C@@H](O)[C@H](O)[C@H]8O)[C@H]7O)[C@H](O)[C@H]6O)[C@H](O)C[C@]5(C)[C@H]4CC[C@]3(C)[C@H]1[C@@H]2C (stereo not given in full) [DIGITONIN]
[2]
  Population Apoptotic (%): 65% [middle of 4 runs]
  Population Healthy Nuclei (%): 67% and 87% and 86% and 88%
  Population Hoechst High Intensity Objects (%): 0%
  Population Membrane Permeable-Phenotype (%): 0% and 7% and 1% and 3%
  Population Mitochondria Different-Phenotype (%): 0% and 3%
  Population Normal (%): 100%
  Population Pyknosed Nuclei (%): 5% and 3% and 9%
  Population Tubulin-Different-Phenotype (%): 72% and 92% and 85% and 94%
[4]
  Population Apoptotic (%): 58% [middle of 4 runs]
  Population Healthy Nuclei (%): 67% and 83% and 85% and 86%
  Population Hoechst High Intensity Objects (%): 0%
  Population Membrane Permeable-Phenotype (%): 0% and 2% and 1%
  Population Mitochondria Different-Phenotype (%): 0% and 2%
  Population Normal (%): 100%
  Population Pyknosed Nuclei (%): 13% and 12% and 9%
  Population Tubulin-Different-Phenotype (%): 65% and 97% and 90% and 96%
[6]
  Population Apoptotic (%): 70% and 100% and 62% and 51%
  Population Healthy Nuclei (%): 68% and 75% and 92% and 91%
  Population Hoechst High Intensity Objects (%): 1% and 0%
  Population Membrane Permeable-Phenotype (%): 3% and 1% and 0%
  Population Mitochondria Different-Phenotype (%): 5% and 1% and 0%
  Population Normal (%): 98% and 100% and 99%
  Population Pyknosed Nuclei (%): 13% and 7% and 6% and 5%
  Population Tubulin-Different-Phenotype (%): 84% and 100% and 92% and 97%

From ChEMBL document CHEMBL5303300, “EUbOPEN Chemogenomics Library - Multiplex” (2023)
